Bioassay records deposited in PubChem BioAssay by Sanford-Burnham Center for Chemical Genomics.
The list is not random: actives were taken first. Their share in the collection is about 2.4%.
SUMO1 PPI mod – modulators of human SUMO1-mediated protein-protein interactions; P63165; SUMO1 binding to a labelled peptide, TR-FRET, 1 h; inhibition, % at 20 µM; actives 0.33% (n = 360,000); in the data active means inhibition above about 37%
Target sequence (P63165 whole entry, looked up): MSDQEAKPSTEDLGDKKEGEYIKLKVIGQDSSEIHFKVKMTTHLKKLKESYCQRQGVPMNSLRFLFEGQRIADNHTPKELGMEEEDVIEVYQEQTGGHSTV
Scp-1 inhibitor – inhibitors of human Scp-1 phosphatase; inhibition, % at 20 µM; AID 493091; Q9GZU7; actives 0.88% (n = 340,000); Recombinant Scp1, phosphopeptide, malachite green phosphate absorbance;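 active means inhibition above about 50% at 20 µM, limit read from the data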;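 further: plate controls were DMSO wells with enzyme for no effect and wells lacking enzyme for full effect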
Target sequence (Q9GZU7 76-261 limits assumed): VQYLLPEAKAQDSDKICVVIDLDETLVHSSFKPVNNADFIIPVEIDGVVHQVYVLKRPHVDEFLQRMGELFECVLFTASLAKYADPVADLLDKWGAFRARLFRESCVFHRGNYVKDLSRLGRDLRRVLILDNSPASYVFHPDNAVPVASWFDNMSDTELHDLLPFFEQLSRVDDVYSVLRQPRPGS
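Test system: SCP-1 phosphatase catalytic domain, residues 76-261; measured by: colorimetric phosphate reagent with accelerator and stabiliser, absorbance at 630 nm; timing: enzyme reaction 45 min at room temperature, colour 5 min, stabilisation 30 min; also added: Phosphorylated 17-residue peptide substrate; compound dosing: one concentration, 20 µM, with 1.0% DMSO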
LMPTP inh – blocks human LMPTP phosphatase | P24666 | recombinant LMPTP-A, OMFP fluorogenic substrate, fluorescence intensity | inhibition, % at 20 µM | actives 0.22% (n = 360,000) | AID 651560;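 active means compounds that cut the enzyme signal by at least half of the control window in the single-dose screen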;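 further: plate controls were DMSO wells with enzyme plus substrate for no effect and substrate without enzyme for full effect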
Target sequence (P24666 whole entry, looked up): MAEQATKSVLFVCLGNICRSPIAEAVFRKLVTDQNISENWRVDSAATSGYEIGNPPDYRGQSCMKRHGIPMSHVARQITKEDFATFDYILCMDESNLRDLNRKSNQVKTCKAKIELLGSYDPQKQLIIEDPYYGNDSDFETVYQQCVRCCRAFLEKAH
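Assay system: LMPTP-A, protein tyrosine phosphatase of low molecular weight / Medium: pH 6.0 Bis-Tris buffer with DTT and Triton X-100 / Schedule: 50 min enzyme reaction at room temperature, protected from light / Measured by: endpoint fluorescence intensity from OMFP dephosphorylation / Read-out basis: % inhibition relative to no-enzyme and uninhibited control wells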
DNMT1 inh – inhibitors of human DNMT1. P26358. DNMT1 molecular beacon, Hinp1I cleavage, fluorescence. inhibition (reported as % activation of signal), % at 10 µM. actives 0.83% (n = 360,000); in the data active means inhibition above about 50%
STEP inh – blocks human striatal-enriched tyrosine phosphatase. actives 0.25% (n = 360,000). inhibition, % at 20 µM. recombinant STEP, OMFP fluorogenic substrate, fluorescence. P54829;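 active means inhibition at 20 µM, scaled per plate between control wells, above about 37%, limit read from the data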;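 further: 0% = DMSO with enzyme and substrate and 100% = substrate only without enzyme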
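Test system: STEP tyrosine phosphatase / Reagent: OMFP at 25 µM / Doses: 20 µM, 1% DMSO / Read-out: percent inhibition scaled to no-enzyme and uninhibited-enzyme controls, plate-pattern corrected / Detection: FITC-channel fluorescence of OMFP product / Medium: Bis-Tris buffer pH 6.0, 2.5 mM DTT, 0.005% Tween 20 / Schedule: 20 min at room temperature, dark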
NadD block – inhibitors of Staphylococcus aureus NadD; actives 0.78% (n = 360,000); purified NadD enzyme, colorimetric absorbance read-out; inhibition, % at 20 µM; in the data active means inhibition above about 26%
DNMT1 interf DR – shows spectral interference in the DNMT1 beacon assay. shares compounds with DNMT1 inh. 200 tested, under 10 active. IC50, µM. molecular beacon fluorescence, spectral interference counter-screen
DNMT1 inh conf – DNMT1 inhibition confirmation, single concentration; shares compounds with DNMT1 inh; DNMT1 molecular beacon HinP1I cleavage, fluorescence; inhibition, % at 10 µM; actives 8% (n = 2,300); AID 602385;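 active means average inhibition of at least 30% in the single-concentration confirmation test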
DNMT1 interf – beacon fluorescence artifact counter-screen. shares compounds with DNMT1 inh. DNMT1 molecular beacon spectral interference counterscreen, fluorescence 485/520. activation (fluorescence interference), % at 10 µM. actives 1% (n = 2,300). AID 602387;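 active means activation of at least 30% at 10 µM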;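 further: DNMT1 catalytic domain with a HinP1I cleavage step and a FAM/dabcyl DNA beacon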
STEP conf – STEP (human) phosphatase inhibition, single concentration confirmation | shares compounds with STEP inh | recombinant STEP, OMFP fluorogenic substrate, fluorescence | inhibition, % at 20 µM | actives 32% (n = 520) | AID 623866;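 further: 0% = enzyme with substrate plus DMSO and 100% = substrate without enzyme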
NadD conf – confirmation of Staphylococcus aureus NadD inhibitors. AID 624309. actives 13% (n = 2,000). shares compounds with NadD block. purified S. aureus NadD, colorimetric enzyme assay. inhibition, % at 20 µM; in the data active means inhibition mostly above about 42%, no sharp cut-off; inactive means mostly below about 42%
* hit, by the source's call; nt = no result shown. Unless noted, how the calls were made is not given here.

SMILES	SUMO1 PPI mod	Scp-1 inhibitor	LMPTP inh	DNMT1 inh	STEP inh	NadD block	STEP conf	others
CCC(c1nnnn1Cc1ccco1)N1CCC(C(N)=O)CC1 (stereo unspecified)	0.9	-2.2	-3.8	10.3	-0.4	-0.4	nt
CC1(C)CC(NC(=S)Nc2ccc(S(N)(=O)=O)cc2)CC(C)(C)N1	-1.3	6.8	1.8	7.9	62.9*	-8.4	16.4
CCOc1ccc(/C=N/NC(=O)c2nnn(-c3nonc3N)c2-c2ccc(OCC)cc2)cc1	-2.2	0.6	-0.1	1.9	0.9	2.4	nt
Cc1ccccc1N(C(=O)Cc1ccsc1)C(C(=O)NC1CCCCC1)c1ccc(F)cc1 (stereo unspecified)	1.5	-2.7	-0.4	59.2*	-2.8	30.6*	nt	DNMT1 inh conf=1.2;DNMT1 interf=0.9;NadD conf=-3.4
CCC(C)n1c(NC(=O)c2ccccc2)c(C#N)c2nc3ccccc3nc21 (stereo unspecified)	43.0*	-1.8	16.1	73.3*	2.9	40.8*	nt	DNMT1 inh conf=8.5;DNMT1 interf=6.3;NadD conf=30.9
Cc1cccn2cc(-c3cc4ccccc4oc3=O)nc12	-0.5	0.4	-0.8	2.4	3.2	1.7	nt
O=C(Nc1ccc2oc(-c3ccncc3)nc2c1)c1ccc2c(c1)OCO2	43.6*	34.5	66.9*	32.5	74.1*	21.9	2.7
CCOC(=O)C1=C(C)N=c2s/c(=C/c3ccc(OCC(=O)O)cc3)c(=O)n2C1c1ccc(OC)cc1OC (stereo unspecified)	-1.1	20.3	-0.7	2.1	2.0	13.7	nt
O=C(N/N=C/c1ccc(F)cc1)c1cc(-c2ccco2)nc2ccccc12	12.2	80.7*	61.1*	105.0*	15.8	44.5*	nt	DNMT1 interf DR=>99;DNMT1 inh conf=47.9*;DNMT1 interf=-0.7;NadD conf=81.5*
CCCCN(C(=O)c1cc(-c2ccco2)nc2ccccc12)c1c(N)n(CCCC)c(=O)[nH]c1=O	1.2	nt	13.3	33.6	2.1	7.2	nt
CN(CC1CCOCC1)C(=O)CC1C(=O)NCCN1Cc1cccc(F)c1 (stereo unspecified)	-2.6	1.1	0.0	-5.2	4.1	4.3	nt
COC(=O)c1ccc([N+](=O)[O-])cc1N1C(=O)C2C3CCC(C3)C2C1=O (stereo unspecified)	-18.3	-8.1	-1.8	-1.4	63.8*	-1.6	-3.4
CSc1ccccc1NC(=O)CN(C)C(=O)c1cccc(S(=O)(=O)N(C)C)c1	-10.2	0.6	4.1	1.7	49.4*	1.5	7.9
Cc1ccc2nc(NC(=O)C3CCN(S(=O)(=O)c4cc([N+](=O)[O-])ccc4Cl)CC3)sc2c1	2.7	63.7*	3.6	60.4*	0.2	30.9*	nt	DNMT1 inh conf=2.3;DNMT1 interf=-2.8;NadD conf=-0.2
Cc1cccc2sc(NNC(=O)c3cc(-c4cccs4)nc4ccccc34)nc12	1.9	6.6	1.4	68.7*	0.5	48.7*	nt	DNMT1 inh conf=2.2;DNMT1 interf=1.4;NadD conf=47.5*
CCCC(=O)N1CCc2cc(OC)c(OC)cc2C1c1cc2cc3c(cc2[nH]c1=O)OCO3 (stereo unspecified)	4.9	-1.1	0.3	-1.1	0.0	3.2	nt
O=C(Nc1ccc2nc(-c3ccco3)c(-c3ccco3)nc2c1)N1CCN(c2ccccn2)CC1	45.8*	92.0*	87.4*	93.0*	5.4	48.8*	nt	DNMT1 inh conf=0.4;DNMT1 interf=-1.5;NadD conf=49.0*
CCOC(=O)c1oc2ccccc2c1COC(=O)CNC(=O)c1cc(OC)c(OC)c(OC)c1	4.8	-0.8	1.2	-2.1	-0.2	-4.9	nt
COc1ccc(OC(=O)CCN2C(=O)C3C4C=CC(C4)C3C2=O)cc1 (stereo unspecified)	1.6	-5.0	-2.5	2.4	1.1	1.1	nt
O=C(N/N=C/c1ccc([N+](=O)[O-])o1)c1cc(-c2ccc(-c3ccccc3)cc2)nc2ccccc12	2.3	33.0	1.6	79.1*	-1.0	69.8*	nt	DNMT1 inh conf=-0.2;DNMT1 interf=2.1;NadD conf=10.5
O=C(Nc1ccc2oc(-c3ccncc3)nc2c1)c1ccc(Br)o1	5.1	16.3	28.2	0.5	66.7*	1.7	3.0
C[C@@H]1CN([C@@H](C)CO)C(=O)c2cc(Br)cnc2O[C@H]1CN(C)C(=O)C1CC1	4.0	nt	0.6	-4.7	-0.2	-0.4	nt
O=C(N/N=C/c1coc2ccccc2c1=O)c1cn(-c2ccccc2)nc1-c1ccc(F)cc1	5.7	-7.1	0.3	59.5*	8.4	33.6*	nt	DNMT1 inh conf=1.3;DNMT1 interf=4.1;NadD conf=2.5
Cn1c(CSc2ncccn2)nnc1SCC(=O)N1CCCc2ccccc21	0.2	-1.8	-0.8	-5.8	52.6*	0.2	-10.7
COc1ccc(/C=N/NC(=O)c2cccnc2)cc1CN1CCCc2ccccc21	-3.4	-0.3	2.2	-8.8	0.0	2.6	nt
SMILES	SUMO1 PPI mod	Scp-1 inhibitor	LMPTP inh	DNMT1 inh	STEP inh	NadD block	STEP conf	others
CC1(C)CC(=O)C(C=NCC2CCN(C(=O)Cc3ccccc3)CC2)=C(O)C1	69.9*	3.6	15.1	75.5*	47.5*	35.9*	0.3	DNMT1 inh conf=3.6;DNMT1 interf=1.8;NadD conf=3.9
Cc1nn(Cc2c(Cl)cccc2Cl)c(C)c1NC(=O)c1cn(-c2ccccc2)nc1-c1ccccc1	-2.1	0.8	2.2	67.8*	5.2	33.8*	nt	DNMT1 inh conf=-1.6;DNMT1 interf=-5.7;NadD conf=6.0
c1ccc(OCc2nnc3n2N=C(c2ccccc2)CS3)cc1	-5.0	-5.2	0.6	-1.7	70.3*	3.6	-0.4
O=[N+]([O-])c1ccccc1/C=C/C=N/n1c(-c2cc(-c3ccccc3)n[nH]2)n[nH]c1=S	10.7	14.7	-10.2	52.8*	6.9	41.8*	nt	DNMT1 inh conf=20.2;DNMT1 interf=-4.4;NadD conf=9.0
CC(=O)Nc1cc(NC(C)=O)cc(C(=O)OCC(=O)c2ccc3c(c2)NC(=O)CO3)c1	2.7	7.5	2.3	-2.6	-1.4	4.6	nt
COc1ccc(/C=C/C(=O)c2ccccc2O)cc1CN1CCOCC1	1.0	-3.1	1.6	-5.7	52.3*	0.7	-10.5
Oc1cccc(/C=N/Nc2ncnc3c2ncn3Cc2ccccc2)c1	-6.2	6.5	0.1	-5.2	0.8	2.3	nt
COc1cc2c(cc1OC)C(C(=O)O)C(c1ccc(C)o1)N(C)C2=O (stereo unspecified)	1.9	-3.6	0.1	-1.3	56.2*	0.2	11.6
NC(=S)NN=C1c2cc(Cl)ccc2-c2c1cc(Cl)cc2[N+](=O)[O-]	-8.8	-0.3	34.2	51.0*	-0.3	35.2*	nt	DNMT1 inh conf=2.0;DNMT1 interf=-7.2;NadD conf=4.7
CCCN(CC(=O)Nc1ccc(Cl)cc1Cl)C(=O)CC(NC(C)=O)c1ccccc1 (stereo unspecified)	-6.3	-0.7	1.3	-2.1	-0.1	-4.7	nt
COc1ccc(-c2ccc3c(c2)S(=O)(=O)c2cccc(C(=O)NCCOc4ccccc4)c2C3=O)cc1OC	-6.8	4.0	5.0	-9.7	4.6	10.6	nt
